Five compounds from ChEMBL document CHEMBL1155597, “Activity of extracts and isolated naphthoquinones from Kigelia pinnata against Plasmodium falciparum” (J Nat Prod, 2000) can be followed below.

Data set [1] can be described thus: Selectivity ratio of ED50 for KB cells to IC50 for Plasmodium falciparum K1. The format is ADME, cell-based. As to conditions: human, KB cells (cytotoxicity) versus Plasmodium falciparum K1. A digest of the protocol: (§1)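 Ratio of KB ED50 to P. falciparum IC50. KB ED50 comes from the 48 h MTT assay. Parasite IC50 comes from a 48 h modified lactate dehydrogenase assay on ring-stage cultures (1% parasitemia, 2% hematocrit, A+ human RBC), 37 °C, 1% O2/3% CO2/96% N2. Compounds tested at 50 μg/mL to 1.63 ng/mL in 2-fold dilutions, twice in triplicate, with NBT/PES read at 650 nm.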

The subject of a further data set is KB. As to the kind of experiment: Cytotoxicity against human KB cells after 48 hrs by MTT assay. The format is functional. The note with it: read-out: ED50 (the source's name). A digest of the protocol: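 KB human oral epidermal carcinoma cells in DMEM glutamax-1 + 10% HIFCS, 37 °C, 5% CO2. Log-phase cells seeded at 25 000/well and left 24 h to attach. Compounds added from DMSO (≤0.5% final), 200 to 0.064 μg/mL in 5-fold series, triplicate. After 48 h, MTT added for 4 h, formazan dissolved in DMSO, A540 blank-subtracted. Growth expressed as % of untreated control.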
A general note: Tetrazolium assays rely on reduction of a dye to a coloured formazan, in cell work by metabolically active cells.

Data set [2] can be described thus: Selectivity ratio of ED50 for KB cells to IC50 for Plasmodium falciparum T9-96. The format is ADME, cell-based. As to conditions: human, KB cells (cytotoxicity) versus Plasmodium falciparum T9-96. The method in brief: as §1
For data set [3], the system named is Plasmodium falciparum. As to the kind of experiment: Antimalarial activity after 48 hrs against chloroquine-sensitive Plasmodium falciparum T9-96 by LDH reporter assay. The format is functional, organism-based. The note with it: T9-96, 48 h. A digest of the protocol:
(§2)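 Asexual cultures kept in 5% A+ human red cells in RPMI 1640 with HEPES, glucose, NaHCO3, hypoxanthine, gentamycin and 10% A+ human serum under 1% O2/3% CO2/96% N2 at 37 °C. Ring-stage blood (1% parasitemia, 2% hematocrit) exposed 48 h to compounds at 50 µg/mL to 1.63 ng/mL final (2-fold). Modified LDH read-out: Malstat, then NBT/phenazine ethosulfate, absorbance at 650 nm. Tested twice in triplicate; IC50 ± SD.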
Background: In a reporter assay the amount or activity of a reporter protein is the signal.

Data set [4] has as its system Plasmodium falciparum. As to the kind of experiment: Antimalarial activity after 48 hrs against chloroquine-resistant Plasmodium falciparum K1 by LDH reporter assay. It is filed as functional, organism-based. As to conditions: K1, 48 h. The method in brief: as §2

Broadly, the IC50 is the concentration needed to halve the response being measured. Read a high IC50 as weaker potency.

SMILES strings stand for the structures.

For `CC(O)c1cc2c(o1)C(=O)c1ccccc1C2=O` (stereo unspecified), the figures for the selectivity ratio in data set [1] and in data set [2] were 6.18 and 5.4, respectively. For the same compound, the EC50 in the data set on KB was found to be 3.9 µM. In addition, the IC50 stood at 0.718 µM in the data set with Plasmodium falciparum [3] and 0.627 µM in the data set on Plasmodium falciparum [4].

Regarding `CCN(CC)CCCC(C)Nc1ccnc2cc(Cl)ccc12` (stereo unspecified) [CHLOROQUINE PHOSPHATE], the EC50 with KB came to 43.9 µM.

For the compound `CC1=C2C=C3C(=O)c4cc(O)ccc4C(=O)C3(O)C(C)=C2CC1` (stereo unspecified) [ISOKIGELINOL], the selectivity ratio in data set [1] turned out to be 12.7; in data set [2], 14. Moreover, the EC50 in the data set on KB came to 167 µM. Also, the IC50 in the data set with Plasmodium falciparum [3] was determined as 11.9 µM; in the data set with Plasmodium falciparum [4], 15.2 µM.

In the case of `C[C@]12CC[C@@H]3[C@H]1C=C1C(=O)c4cc(O)ccc4C(=O)[C@@]1(O2)[C@]3(C)C=O` [ISOPINNATAL], the selectivity ratio in data set [1] worked out at 19.4; in data set [2] it was 9.54. In addition, the EC50 in the data set with KB amounted to 14.8 µM. For the same compound, the results for the half-maximal inhibitory concentration (IC50) in the data set with Plasmodium falciparum [3] and with Plasmodium falciparum [4] were 1.55 µM and 0.763 µM, respectively.

`CC1=C2C=C3C(=O)c4ccc(O)cc4C(=O)C3(O)C(C)=C2CC1` (stereo unspecified) [KIGELINOL]: the selectivity ratio in data set [1] amounted to 8.88; in data set [2], 9.74. The EC50 in the data set with KB turned out to be 148 µM. The IC50 in the data set on Plasmodium falciparum [3] was 15.2 µM; with Plasmodium falciparum [4] it was 16.7 µM.
